PGE2 EP2 inh – inhibitors of human EP2 prostaglandin E2 receptor; P43116; C6 glioma cells expressing human EP2, cAMP TR-FRET; cells stimulated with saturating PGE2; inhibition, % at 25 µM; hit rate 0.52% among 260,000; AID 1422;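 active = percent inhibition above 40 after rounding to a whole number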;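 also: rat C6 glioma host cells with rolipram phosphodiesterase inhibitor present; the protocol text gives 20 µM as final concentration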
Target sequence (P43116 whole entry, looked up): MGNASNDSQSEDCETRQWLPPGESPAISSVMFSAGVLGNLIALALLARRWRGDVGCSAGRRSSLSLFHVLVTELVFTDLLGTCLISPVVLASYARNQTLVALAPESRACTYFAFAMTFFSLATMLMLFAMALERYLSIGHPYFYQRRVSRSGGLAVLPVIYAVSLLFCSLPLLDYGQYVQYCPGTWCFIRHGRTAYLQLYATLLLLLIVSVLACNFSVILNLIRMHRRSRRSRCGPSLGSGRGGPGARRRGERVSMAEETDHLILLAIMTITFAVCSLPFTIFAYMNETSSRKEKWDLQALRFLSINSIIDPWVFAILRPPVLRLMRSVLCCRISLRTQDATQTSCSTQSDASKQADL
T cell HTS – T cell immune modulation candidate; 2C CD8+ T cell-vesicle binding, flow cytometry; hits give low values; response (vesicle binding), % at 7 µM; hit rate 0.068% among 330,000; AID 2052;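 active = response, share of CD8 T cells binding vesicles, and their 90th percentile fluorescence all below set limits, cut at about 80% in these data, passing the limit was not always enough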;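 also: values below 100% mean blocked vesicle binding to the CD8+ T cells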
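Assay system: 2C TCR transgenic mouse naive CD8+ T cells, MACS-purified | Read-out: CD8+ gate FL2 mean fluorescence as % of same-row positive control | Signal: High-throughput flow cytometry with anti-B7-1 and anti-CD8 staining | Timing: Binding step 1.5 h, 37 °C, antibody labelling 20 min, ice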
Exocytosis inh – lytic granule exocytosis inhibition; TALL-104 LAMP-1 surface exposure, flow cytometry; cells stimulated with thapsigargin and PMA; inhibition, % at 10 µM; hit rate 0.66% among 360,000; AID 651702;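 active = inhibition above about 55%, limit read from the data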
EP2 mod – EP2 receptor (human) modulation; P43116; EP2-expressing cells, cAMP HTRF FRET, PGE2 co-stimulation; induction, % at 25 µM; hit rate 0.83% among 260,000; AID 940;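 active = compounds whose cAMP rise, as percent of the full-agonist control response, exceeds 60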;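 also: rat C6 glioma line stably carrying human EP2 under a CMV promoter; the protocol text gives 20 µM as final concentration; 100% = response of wells given 1 µM PGE2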
MC4R antagonist – blocks human MC4R cAMP signaling; MC4R-expressing cells, MTII-stimulated cAMP, LANCE TR-FRET; P32245; inhibition, % at 6.5 µM; hit rate 0.48% among 360,000;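 active = inhibition above its plate's cutoff, the mean of tested wells on that plate plus 3 SD, cut at about 29% in these data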;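 also: 0% = Melanotan II alone and 100% = Melanotan II plus saturating MCL0020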
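Material: human MC4R-expressing U2OS cells. Probe or stimulus: Melanotan II challenge. Dosing: 6.5 µM single dose. Times: 30-min compound, 1-h challenge, 1-h detection, room temperature. Technique: TR-FRET with Eu-cAMP and labeled anti-cAMP, 671 nm. Replication: singlicate.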
MC4R ag barr – human MC4R agonism via beta-arrestin. P32245. U2OS MC4R beta-arrestin complementation, luminescence; percent of melanotan II response, DMSO zero. activation, % at 8.9 µM. hit rate 0.98% among 360,000. AID 540308;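 active = activation above a per-plate cutoff, the mean activation of sample wells on that plate plus 3 SD, cut at about 8% in these data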
EP2 cAMP induct – human EP2 receptor cAMP induction, negative in counter-screens; calls only at 20 µM (by protocol); C6 glioma EP2 cells, cAMP HTRF induction; plus low (about EC15) PGE2 agonist; hit rate 47% among 1,300; shares compounds with EP2 mod; AID 1080;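 active = cAMP induction above 50% in the main assay while under 30% in all four parallel counter assays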;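 also: rat C6 glioma cells stably expressing human EP2 receptor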
* hit, by the source's call; i = inactive; / = not tested or not shown; + = active, no number; ! = not active in a repeat. Shown are actives, neighbours in structure and some others; about 2.6% of the full set was active somewhere.

SMILES	PGE2 EP2 inh	T cell HTS	Exocytosis inh	EP2 mod	MC4R antagonist	MC4R ag barr	EP2 cAMP induct
O=c1ncn(-c2cccc(F)c2)c2ncccc12	2	693	3	15	13	-1	/
O=C(Cc1ccc(Br)cc1)Nc1ccccc1Sc1ccccc1	0	406	1	68*	19	0	+
COc1ccc(Cn2c(-c3ccc(OC)cc3)nc3ccccc32)cc1	/	581	-2	67*	4	0	i
CCN(CC)S(=O)(=O)c1c(OC)cc(C)c(Cl)c1C	8	247	1	66*	-12	-1	i
Cc1ccc(CNC(=O)CNC(=O)c2ccco2)cc1	/	306	2	/	3	1	/
Cc1cc(SCC(=O)Nc2cccnc2Cl)nc2ccccc12	4	278	3	67*	16	-3	i
S=C(NCc1ccc2[nH]c3c(c2c1)CCCC3)Nc1ccccc1Cl	14	623	20	-34	10	1	/
CC1(C)C2CCC1(C)C(OC(=O)CC(=O)O)C2 (configuration not stated)	17	367	/	62*	/	/	+
CCN(CCO)c1ncnc2c1sc1nc(C(C)C)c3c(c12)CC(C)(C)OC3	15	432	-2	79*	9	0	i
Cc1noc(C)c1CSc1nc2ccccc2c(=O)n1-c1ccc(Cl)cc1	8	511	2	71*	14	-3	+
COC(=O)CSc1nc(Cc2ccccc2)nc2ccccc12	13	271	-2	67*	5	-2	+
Cc1ccc2nc(SCC(=O)NCc3ccco3)c(C#N)cc2c1	15	i	-3	12	6	3	/
COC(=O)CN1C(=S)N(c2ccc(OC)cc2)C(=O)/C1=C/c1cccs1	7	381	1	16	-2	1	/
COc1ccc(-c2c(C(C)=O)c(C)nc3sc4c(c23)NC(c2ccccc2)NC4=O)cc1 (configuration not stated)	10	154	1	70*	-21	-3	i
S=C1NCCc2ccc(Cl)cc2C1c1ccccc1 (configuration not stated)	7	131	1	75*	6	-1	+
O=c1c2c(n3cnnc3n1C1CCCCC1)-c1ccccc1CC21CCCCC1	9	207	-1	68*	-1	0	+
O=C(Cc1ccccc1)c1c[nH]c(C(=O)C(Cl)(Cl)Cl)c1	/	179	11	/	-25	-1	/
CC(Nc1nc(-c2ccccc2F)nc2ccccc12)c1ccccc1 (configuration not stated)	/	586	-11	/	15	-2	/
O=C(Nc1ccc(Cl)cc1)OCc1ccccn1	14	206	-3	-70	3	-1	/
CN(C(=O)CSc1ncnc2ccccc12)C1CCCCC1	/	/	-3	/	-3	-2	/
COCC(=O)N(C)c1nnc(-c2cnc(C)cn2)s1	17	0	-2	71*	-3	3	i
N/C(Cn1cncn1)=N\NC(=O)c1ccc(Cl)cc1Cl	3	371	1	25	5	-2	/
CC(=O)Oc1ccc2ccccc2c1C(NC(=O)Cc1ccccc1)c1ccccc1 (configuration not stated)	3	116	6	65*	16	-1	i
Cc1cccc(/C=C/c2nc3ccccc3c(=O)n2Cc2ccccc2)c1	1	98	-1	69*	-2	-1	+
N/C(CN1CCCC1=O)=N\OC(=O)c1ccc(Cl)cc1	3	261	-8	-13	1	-1	/
SMILES	PGE2 EP2 inh	T cell HTS	Exocytosis inh	EP2 mod	MC4R antagonist	MC4R ag barr	EP2 cAMP induct
CC1(C)Cc2c(C#N)c(N3CCCC3)nc(-c3ccco3)c2CO1	11	267	3	76*	9	-1	i
CCOC(=O)CSc1nc(-c2ccccc2)nc2ccccc12	5	560	1	70*	-3	-3	+
O=S(=O)(Nc1nc2ccccc2nc1NCC1CCCO1)c1cc(Cl)ccc1Cl (configuration not stated)	10	162	7	-6	5	-3	/
CCOP(=O)(OCC)c1nc(-c2cccc3ccccc23)oc1NCc1ccccc1	2	699	26	77*	14	1	+
O=C(Nc1ccccc1N1CCCCC1)c1cnccn1	5	400	-9	66*	4	1	+
O=C(COc1ccc2c3c(c(=O)oc2c1)CCCC3)NCCCn1ccnc1	/	464	-1	/	-4	0	/
O=C(NCCc1csc(-c2ccccc2)n1)c1cccs1	9	592	-3	-39	-1	1	/
CCOc1cc(/C=N/NC(=O)Cc2ccc(C(F)(F)F)cc2[N+](=O)[O-])ccc1O	6	403	-6	26	9	0	/
Cc1ccc(CSCCNC(=O)c2ccc(NS(C)(=O)=O)cc2)cc1	5	182	0	-10	19	-3	/
CC(=O)N(c1ccc(Cl)cc1)c1cn(C(C)=O)c2ccccc12	7	178	1	28	7	-2	/
C[C@H](C(=O)c1ccccc1)[C@@H](c1ccccc1)N1CCOCC1	12	/	/	56	/	/	+
CN(Cc1ccccc1)c1nc2c(c(=O)[nH]c(=O)n2C)n1Cc1ccccc1Cl	3	400	-4	77*	18	4	+
O=S(=O)(c1ccc(F)c(Cl)c1)N1CCCC1	7	345	2	68*	2	1	i
COc1ccc(Cl)cc1C(=O)Nc1ccccc1N1CCN(C)CC1	7	386	-1	-28	11	-2	/
Cc1ccc(N(CC(=O)N/N=C/c2ccc(OC3CSC3)cc2)S(=O)(=O)c2ccccc2)cc1	15	196	-4	76*	7	2	+
CO/N=C/c1ccc(Oc2ccc(C)cc2)nc1	20	263	-3	31	1	2	/
Cc1ccccc1S(=O)(=O)c1c(C)cc(C)n(C(C)C)c1=O	3	343	0	71*	4	3	+
CCCc1n[nH]c(=S)n1Cc1ccco1	9	211	-2	19	3	-3	/
CCn1c(SCC(=O)c2ccc(O)c(O)c2)nnc1-c1ccc(C)cc1	16	336	-1	-12	2	-2	/
